Consider 7 compounds from ChEMBL document CHEMBL3046793, “Fungicidal property of Curcuma longa L. rhizome-derived curcumin against phytopathogenic fungi in a greenhouse” (2003).

Format in all cases: functional
Test [1] deals with Blumeria graminis. Briefly: Fungicidal activity against Blumeria graminis infected first-leaf stage of barley plant at 500 mg/l applied as spray under green house conditions relative to control.
Test [2] has as its system Blumeria graminis. The test can be described thus: Fungicidal activity against Blumeria graminis infected first-leaf stage of barley plant at 1000 mg/l applied as spray under green house conditions relative to control. The essentials:
(§1)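 Barley at fully expanded first leaf (four plants/pot) sprayed with test material (DMSO stock diluted in water with Tween 20 at 250 µg/mL), greenhouse 1 day, then dusted with E. graminis conidia from infected barley (8 treated pots per source pot). Controls got Tween 20 solution. Control value = (untreated − treated disease area)/untreated × 100; triplicate.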

Test [3] concerns Puccinia recondita. Briefly: Fungicidal activity against Puccinia recondita infected first leaf stage of wheat plant at 500 mg/l applied as spray after 10 days under green house conditions relative to control. The essentials:
(§2)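 Whole-plant greenhouse spray assay: sample dissolved in DMSO, diluted in water with Tween 20 (250 µg/mL), 50 mL sprayed over two pots; plants held 1 day before inoculation with P. recondita; controls got Tween 20 solution. Control value = (untreated − treated disease area)/untreated × 100; three replicates.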

In test [4] the test system is Puccinia recondita. The test can be described thus: Fungicidal activity against Puccinia recondita infected first leaf stage of wheat plant at 1000 mg/l applied as spray after 10 days under green house conditions relative to control. Summed up:
as §2

Test [5] relates to Phytophthora infestans. Briefly: Fungicidal activity against Phytophthora infestans infected second leaf-stage of tomato plant at 500 mg/l applied as spray after 4 days under green house conditions relative to control.
Test [6] concerns Phytophthora infestans. The test can be described thus: Fungicidal activity against Phytophthora infestans infected second leaf-stage of tomato plant at 1000 mg/l applied as spray after 4 days under green house conditions relative to control.
Test [7] concerns Botrytis cinerea. The test can be described thus: Fungicidal activity against Botryotinia fuckeliana infected first-leaf stage of cucumber plant at 500 mg/l applied as spray after 4 to 5 days under green house conditions relative to control.
Test [8] relates to Botrytis cinerea. The test can be described thus: Fungicidal activity against Botryotinia fuckeliana infected first-leaf stage of cucumber plant at 1000 mg/l applied as spray after 4 to 5 days under green house conditions relative to control.
Test [9] relates to Rhizoctonia solani. Briefly: Fungicidal activity against Rhizoctonia solani infected in third leaf stage of rice plant at 1000 mg/l applied as spray after 5 days under green house conditions relative to control. Summed up: (§3)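 Rice at third leaf (three plants/pot) sprayed with sample in DMSO/Tween 20 (250 µg/mL) water; after 1 day inoculated by injecting at plant base R. solani inoculum (7-day wheat bran culture at 25 °C, macerated 500 g/L water). Held 5 days in lit chamber at 28 °C. Control value from diseased area against Tween-sprayed controls; triplicate.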

In test [10] the test system is Rhizoctonia solani. The test can be described thus: Fungicidal activity against Rhizoctonia solani infected in third leaf stage of rice plant at 500 mg/l applied as spray after 5 days under green house conditions relative to control.
Test [11] concerns Pyricularia grisea. Briefly: Fungicidal activity against Magnaporthe grisea infected second leaf stage of rice plant at 500 mg/l applied as spray after 5 days under green house conditions relative to control. The essentials:
(§4)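 Rice at second leaf (three plants/pot) sprayed with sample (DMSO, diluted in water with 250 µg/mL Tween 20), greenhouse 1 day. Inoculated with conidia (1 × 10^6 spores/mL), 24 h at 25 °C and 100% RH, then 5 days lit at 26 ± 2 °C and 85% RH. Severity scored; control value from diseased area against Tween-sprayed controls; triplicate.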

The subject of test [12] is Pyricularia grisea. Briefly: Fungicidal activity against Magnaporthe grisea infected second leaf stage of rice plant at 1000 mg/l applied as spray after 5 days under green house conditions relative to control. The essentials: as §4
The subject of test [13] is Botrytis cinerea. The test can be described thus: Fungicidal activity against Botryotinia fuckeliana infected first-leaf stage of cucumber plant at 50 mg/l applied as spray after 4 to 5 days under green house conditions relative to control.
In test [14] the test system is Puccinia recondita. The test can be described thus: Fungicidal activity against Puccinia recondita infected first leaf stage of wheat plant at 50 mg/l applied as spray after 10 days under green house conditions relative to control.
The test system of test [15] is Phytophthora infestans. Briefly: Fungicidal activity against Phytophthora infestans infected second leaf-stage of tomato plant at 50 mg/l applied as spray after 4 days under green house conditions relative to control.
The subject of test [16] is Rhizoctonia solani. The test can be described thus: Fungicidal activity against Rhizoctonia solani infected in third leaf stage of rice plant at 50 mg/l applied as spray after 5 days under green house conditions relative to control.
Test [17] relates to Pyricularia grisea. Briefly: Fungicidal activity against Magnaporthe grisea infected second leaf stage of rice plant at 50 mg/l applied as spray after 5 days under green house conditions relative to control.
Test [18] relates to Blumeria graminis. The test can be described thus: Fungicidal activity against Blumeria graminis infected first-leaf stage of barley plant at 50 mg/l applied as spray under green house conditions relative to control.
The test system of test [19] is Botrytis cinerea. Briefly: Fungicidal activity against Botryotinia fuckeliana infected first-leaf stage of cucumber plant at 125 mg/l applied as spray after 4 to 5 days under green house conditions relative to control. The essentials:
(§5)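 Cucumber at first leaf (one plant/pot) sprayed with sample in DMSO/Tween 20 (250 µg/mL) water; controls Tween 20 solution. After 1 day, leaf-sprayed with B. cinerea conidia (1 × 10^6 spores/mL; 15-day PDA culture, 20 °C), held 4-5 days at 20 °C. Control value calculated from diseased area against untreated plants; three replicates.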

Test [20] relates to Puccinia recondita. Briefly: Fungicidal activity against Puccinia recondita infected first leaf stage of wheat plant at 125 mg/l applied as spray after 10 days under green house conditions relative to control. The essentials: as §2
Test [21] deals with Puccinia recondita. The test can be described thus: Fungicidal activity against Puccinia recondita infected first leaf stage of wheat plant at 250 mg/l applied as spray after 10 days under green house conditions relative to control. Summed up:
as §2

Test [22] has as its system Phytophthora infestans. The test can be described thus: Fungicidal activity against Phytophthora infestans infected second leaf-stage of tomato plant at 125 mg/l applied as spray after 4 days under green house conditions relative to control.
Test [23] deals with Phytophthora infestans. Briefly: Fungicidal activity against Phytophthora infestans infected second leaf-stage of tomato plant at 250 mg/l applied as spray after 4 days under green house conditions relative to control.
The subject of test [24] is Botrytis cinerea. Briefly: Fungicidal activity against Botryotinia fuckeliana infected first-leaf stage of cucumber plant at 250 mg/l applied as spray after 4 to 5 days under green house conditions relative to control. The essentials: as §5
For test [25], the system named is Rhizoctonia solani. The test can be described thus: Fungicidal activity against Rhizoctonia solani infected in third leaf stage of rice plant at 125 mg/l applied as spray after 5 days under green house conditions relative to control. The essentials:
as §3

For test [26], the system named is Rhizoctonia solani. Briefly: Fungicidal activity against Rhizoctonia solani infected in third leaf stage of rice plant at 250 mg/l applied as spray after 5 days under green house conditions relative to control. The essentials:
as §3

Test [27] has as its system Pyricularia grisea. The test can be described thus: Fungicidal activity against Magnaporthe grisea infected second leaf stage of rice plant at 125 mg/l applied as spray after 5 days under green house conditions relative to control. Summed up: as §4
Test [28] relates to Pyricularia grisea. Briefly: Fungicidal activity against Magnaporthe grisea infected second leaf stage of rice plant at 250 mg/l applied as spray after 5 days under green house conditions relative to control. Summed up: as §4
For test [29], the system named is Blumeria graminis. Briefly: Fungicidal activity against Blumeria graminis infected first-leaf stage of barley plant at 125 mg/l applied as spray under green house conditions relative to control.
Test [30] concerns Blumeria graminis. Briefly: Fungicidal activity against Blumeria graminis infected first-leaf stage of barley plant at 250 mg/l applied as spray under green house conditions relative to control. The essentials:
as §1

For the compound `CC1(C)C2CCC1(C)C(O)C2` (stereo not drawn) [BORNEOL], the Activity in the test with Blumeria graminis [1], in the test on Blumeria graminis [2], in the test on Puccinia recondita [3], with Puccinia recondita [4], in the test on Phytophthora infestans [5] and with Phytophthora infestans [6] was 0% in each case. Also, the Activity with Botrytis cinerea [7], with Botrytis cinerea [8], in the test on Rhizoctonia solani [9], in the test with Rhizoctonia solani [10], in the test on Pyricularia grisea [11] and in the test on Pyricularia grisea [12] was 0% each time.
`N#Cc1c(Cl)c(Cl)c(Cl)c(C#N)c1Cl` [CHLOROTHALONIL]: the Activity with Botrytis cinerea [13] is recorded as 0%; in the test on Puccinia recondita [14], 0%; in the test with Phytophthora infestans [15] it was 95%; in the test on Rhizoctonia solani [16], 0%; in the test on Pyricularia grisea [17] it was 0%; in the test with Blumeria graminis [18], 0%.
With `COc1cc(/C=C/C(=O)CC(=O)/C=C/c2ccc(O)c(OC)c2)ccc1O` [CURCUMIN], the Activity in the test on Botrytis cinerea [19] was 0%; in the test on Blumeria graminis [1] it was 0%; in the test on Blumeria graminis [2], 0%; with Puccinia recondita [20], 63%; in the test on Puccinia recondita [21], 76%; with Puccinia recondita [3], 100%. Also, the Activity was determined as 100% with Puccinia recondita [4]; 57% in the test on Phytophthora infestans [22]; 85% in the test with Phytophthora infestans [23]; 100% with Phytophthora infestans [5]; 100% with Phytophthora infestans [6]; 15% in the test on Botrytis cinerea [24]. Moreover, the Activity in the test with Botrytis cinerea [7] was 40%; with Botrytis cinerea [8], 70%; in the test with Rhizoctonia solani [25], 26%; with Rhizoctonia solani [26], 45%; in the test with Rhizoctonia solani [9], 85%; in the test on Rhizoctonia solani [10], 63%. For the same compound, the Activity with Pyricularia grisea [27], in the test with Pyricularia grisea [28], in the test with Pyricularia grisea [11], in the test with Pyricularia grisea [12], with Blumeria graminis [29] and with Blumeria graminis [30] was 0% in each case.
In the case of `CN(C)S(=O)(=O)N(SC(F)(Cl)Cl)c1ccccc1` [DICHLOFLUANID], the Activity in the test on Botrytis cinerea [13] is 92%; in the test with Puccinia recondita [14], 0%; in the test with Phytophthora infestans [15], 0%; in the test on Rhizoctonia solani [16], 0%; in the test with Pyricularia grisea [17], 0%; in the test with Blumeria graminis [18], 0%.
As for `CC12CCC(CC1)C(C)(C)O2` [EUCALYPTOL], the Activity with Blumeria graminis [1], in the test on Blumeria graminis [2], in the test with Puccinia recondita [3], with Puccinia recondita [4], in the test with Phytophthora infestans [5] and in the test with Phytophthora infestans [6] was 0% throughout. The Activity with Botrytis cinerea [7], with Botrytis cinerea [8], in the test with Rhizoctonia solani [9], in the test on Rhizoctonia solani [10], with Pyricularia grisea [11] and with Pyricularia grisea [12] was 0% throughout.
On to `C=C1CCC2(C(C)C)CC12` (stereo not drawn) [SABINENE], for which the Activity with Blumeria graminis [1], in the test on Blumeria graminis [2], in the test with Puccinia recondita [3], in the test on Puccinia recondita [4], with Phytophthora infestans [5] and in the test on Phytophthora infestans [6] was 0% in each case. The Activity in the test on Botrytis cinerea [7], with Botrytis cinerea [8], in the test on Rhizoctonia solani [9], in the test with Rhizoctonia solani [10], with Pyricularia grisea [11] and with Pyricularia grisea [12] was 0% in each case.
As for `CC(C)=CC(=O)C[C@H](C)C1=CCC(C)=CC1` [TURMERONE], the Activity in the test with Blumeria graminis [1], with Puccinia recondita [3], in the test on Puccinia recondita [4], with Phytophthora infestans [5], in the test on Phytophthora infestans [6] and with Botrytis cinerea [7] was 0% each time. Further, the Activity with Botrytis cinerea [8], in the test with Rhizoctonia solani [9], with Rhizoctonia solani [10], in the test on Pyricularia grisea [11] and in the test with Pyricularia grisea [12] was 0% in each case.
